Molecules are shown by their SMILES. Converted amounts (≈) assume the structure as drawn. The source made the active and inactive calls.

Data set [1] deals with Leishmania donovani. Briefly: Antileishmanial activity against Leishmania donovani MHOM/IN/80/DD8 promastigote forms harboring luciferase gene at 50 uM after 72 hrs by Steady-Glo reagent based luminescence assay relative to control. The format is functional. The settings on record: MHOM/IN/80/DD8, 72 h, read-out: GI. In a few lines: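 Exponential-phase Dd8-Luc promastigotes at 1×10^6/mL in M199 with 10% FBS, 24 °C, given 50 and 25 µM for 72 h. Vehicle 0.1% DMSO. Steady-Glo added 1:1, luminescence (RLU) read. IC50 from four-parameter Hill regression, derived only where inhibition exceeded 90%. Means of at least three independent experiments.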

The test system of data set [2] is Leishmania donovani. As to the kind of experiment: Antileishmanial activity against Leishmania donovani MHOM/IN/80/DD8 amastigote forms harboring luciferase gene infected in mouse J774 cells at 50 uM after 72 hrs by Steady-Glo reagent based luminescence assay relative to control. The settings on record: MHOM/IN/80/DD8, J774, 72 h, read-out: GI. The class given is functional. In a few lines:
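Stationary-phase luciferase-expressing Dd8 promastigotes infected into J774 macrophages (4×10^4/mL seeded, 24 h, 37 °C, 5% CO2) at 1:8 macrophage:parasite for 24 h. Non-internalised parasites washed off. Compounds added at 50 and 25 µM in RPMI/10% FBS for 72 h. Lysis with Steady-Glo luciferin reagent plus PBS, luminescence read. Inhibition relative to untreated infected controls.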

Data set [3] can be described thus: Cytotoxicity against African green monkey Vero cells assessed as reduction in cell viability after 72 hrs by MTT assay. The class given is cell-based. The settings on record: chlorocebus sabaeus. In a few lines:
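Vero and J774 cells seeded at 1×10^5 per well for 24 h, then exposed 72 h to seven two-fold dilutions from 500 to 7.81 μM. MTT solution (5 mg/mL stock) added for 2 h at 37 °C, formazan dissolved in DMSO and read at 540 nm. CC50 derived by the Huber and Koella method.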
For orientation: Tetrazolium dyes change colour on reduction, which living cells bring about.

In data set [4] the test system is Leishmania donovani. As to the kind of experiment: Antileishmanial activity against Leishmania donovani MHOM/IN/80/DD8 promastigote forms harboring luciferase gene after 72 hrs by Steady-Glo reagent based two fold dilution assay. The format is functional. The settings on record: MHOM/IN/80/DD8, 72 h. In a few lines: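 Promastigotes or J774-resident amastigotes treated 72 h with six two-fold dilutions from 200 µM down to 6.25 µM. Luciferase RLU fitted by four-parameter Hill non-linear regression to derive the […] inhibitory concentration (MIC).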

In data set [5] the test system is Leishmania donovani. As to the kind of experiment: Antileishmanial activity against Leishmania donovani MHOM/IN/80/DD8 amastigote forms harboring luciferase gene infected in mouse J774 cells at 50 uM up to 72 hrs by Giemsa staining based assay relative to control. The class given is functional. The settings on record: MHOM/IN/80/DD8, J774, 72 h. In outline: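 J774 macrophages in chamber slides infected with Dd8 promastigotes (1:10 cell:parasite in methods; 1:8 in legend) for 24 h, then treated 48 and 72 h. Cells methanol-fixed, stained with 20% Giemsa. Amastigotes per 100 macrophages counted against untreated infected controls.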

The nature of data set [6]: Stability in pH 6.5 simulated intestinal fluid at 5 ug/ml after 120 mins by HPLC method. In a few lines:
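Incubated in simulated gastric fluid (pH 1.2) or simulated intestinal fluid (pH 6.5); percentage remaining intact determined after 120 min.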

Data set [7] is described as follows: Half life in mouse liver S9 fractions at 1 mM in presence of NADPH by HPLC method. The format is ADME, tissue-based.
For the next data set, the system named is Liver. Briefly: Intrinsic clearance in mouse liver S9 fractions assessed per mg protein at 1 mM in presence of NADPH by HPLC method. The settings on record: s9, 1000 µM. The class given is ADME.
Data set [8] is described as follows: Metabolic stability in mouse liver S9 fractions assessed as rate constant for metabolism at 1 mM after 60 mins in presence of NADPH by HPLC method. The class given is ADME, tissue-based.
The test system of data set [9] is Leishmania donovani. Briefly: Antileishmanial activity against Leishmania donovani amastigote forms infected in Balb/c mouse assessed as inhibition of parasitic burden in spleen at 50 mg/kg, ip administered for 5 consecutive days measured on day 7 post last treatment by Giemsa staining based assay relative to control. The format is functional. The settings on record: 168 h.

For data set [10], the system named is Leishmania donovani. Briefly: Antileishmanial activity against Leishmania donovani amastigote forms infected in Balb/c mouse assessed as inhibition of parasitic burden in spleen at 25 mg/kg, ip co-treated with 5 mg/kg, po miltefosine administered for 5 consecutive days measured on day 4 and 7 post last treatment by Giemsa staining based assay relative to control. The class given is functional. In a few lines:
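Combination study with seven groups of 5 infected BALB/c mice, including vehicle (8% DMSO i.p.), infected untreated and miltefosine-alone groups. Treatment daily for 5 days, test compound i.p. and miltefosine orally. Mice killed on days 4 and 7 post-treatment; liver and spleen parasite load counted on Giemsa-stained stamp smears and expressed as LDU relative to infected untreated mice. Mean ± SD, n = 5, three independent experiments.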

For data set [11], the system named is Mus musculus. As to the kind of experiment: Toxicity in Balb/c mouse infected with Leishmania donovani amastigote forms assessed as changes in body weight at 12.5 to 200 mg/kg, ip co-treated with 5 to 25 mg/kg, po miltefosine for 5 consecutive days. The format is organism-based. The settings on record: in vivo.
For data set [12], the system named is Leishmania donovani. As to the kind of experiment: Antileishmanial activity against Leishmania donovani amastigote forms infected in Balb/c mouse assessed as reduction in spleen weight at 12.5 to 200 mg/kg, ip administered for 5 consecutive days. The class given is functional, organism-based.
The subject of data set [13] is Leishmania donovani. Briefly: Antileishmanial activity against Leishmania donovani amastigote forms infected in Balb/c mouse assessed as reduction in spleen weight at 12.5 to 200 mg/kg, ip administered for 5 consecutive days co-treated with 5 to 25 mg/kg, po miltefosine. The format is functional, organism-based.
Data set [14] has as its system Mus musculus. Briefly: Increase in IFN-gamma level in Balb/c mouse splenocytes infected with Leishmania donovani amastigote forms at 25 mg/kg, ip co-treated with 5 mg/kg, po miltefosine administered for 5 consecutive days measured on day 4 post last treatment by sandwich ELISA relative to control. The class given is functional. In a few lines: (§1)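 Splenocytes (2×10^6) from treated infected BALB/c mice taken on day 4 or 7 post-treatment. Cultured in phenol-red-free RPMI 1640 with 5 μg/mL soluble L. donovani antigen for 72 h at 37 °C, 5% CO2. Supernatant cytokines measured by sandwich ELISA against a standard curve. Mean ± SD, n = 5 mice per group, three independent experiments.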
Background: An ELISA detects its analyte on a solid surface through an enzyme-linked reagent.

The subject of data set [15] is Mus musculus. As to the kind of experiment: Decrease in IL-10 level in Balb/c mouse splenocytes infected with Leishmania donovani amastigote forms at 25 mg/kg, ip co-treated with 5 mg/kg, po miltefosine administered for 5 consecutive days measured on day 4 post last treatment by sandwich ELISA relative to control. The format is functional. In a few lines: as §1

For data set [16], the system named is Mus musculus. As to the kind of experiment: Increase in iNOS mRNA expression level in Balb/c mouse splenocytes infected with Leishmania donovani amastigote forms at 25 mg/kg, ip for 5 consecutive days measured on day 7 post last treatment by RT-PCR assay relative to control. The format is functional. In outline: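 Infected BALB/c mice dosed for 5 consecutive days (test compound i.p. in 8% DMSO, miltefosine oral), n = 5 per group; splenocytes taken day 4 and day 7 post-treatment. Total RNA extracted and iNOS mRNA quantified by real-time PCR, normalized to mouse β-actin, expressed as fold change over uninfected controls.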

The test system of data set [17] is Leishmania donovani. As to the kind of experiment: Induction of apoptosis in Leishmania donovani MHOM/IN/80/DD8 promastigote forms assessed as cell rounding at 50 uM after 48 hrs by propidium iodide staining based fluorescent microscopic method. The class given is functional.
Data set [18] in a line: Half life in Swiss mouse at 50 mg/kg, po by LC-MS/MS analysis. The class given is ADME, organism-based. The settings on record: in vivo.
A short description of data set [19]: Tmax in Swiss mouse at 50 mg/kg, po by LC-MS/MS analysis. The settings on record: in vivo. The class given is ADME, organism-based.

With `COc1ccc(C2C3=C(CCC3=O)Nc3c2c(-c2c[nH]c4ccccc24)nn3-c2ccc(Cl)c(Cl)c2)cc1OC` (stereo not given), the inhibition of growth at 50 µM with Leishmania donovani [1] was determined as 93.3%; in the data set with Leishmania donovani [2], 97.3%. Moreover, in data set [3], the half-maximal cytotoxic concentration (CC50) (usually the concentration giving 50% cytotoxicity) at 72 h came to 438 µM. Moreover, it took 50 µM (≈ 28.6 µg/mL) to inhibit growth against Leishmania donovani [4] (MIC). In the data set with Leishmania donovani [5], the inhibition (usually the relative decrease from the control value, in per cent) at 50 µM was more than 93%. Moreover, in data set [6], the Stability is 99%. For the same molecule, in data set [7], the half-life (commonly the time needed for the level to fall by half in the phase considered) at 1000 µM stood at 0.841 h. For the same molecule, the CLH with Liver came to 27.47 µL/min. For the same molecule, the k el at 1 h, 1000 µM in data set [8] was 0.000217 s⁻¹. In the data set with Leishmania donovani [9], the inhibition in vivo (commonly the percentage by which the read-out fell short of the control) at 50 mg/kg is more than 91%. Besides, the “inhibition (INH)” value is listed as more than 97% with Leishmania donovani [10] and 91% in the data set with Mus musculus [15]. In the data set on Mus musculus [11], the Activity result was “Non-Toxic”. Moreover, the result in the data set with Leishmania donovani [12], with Leishmania donovani [13] and with Leishmania donovani [17] was Active. Also, the “fold change (FC)” value in the data set with Mus musculus [14] was found to be 9.1; in the data set on Mus musculus [16] it was 3.3. In data set [18], this molecule gave a half-life of 4.81 h. Further, the Tmax (commonly the time from dosing to the highest level) in [19] is 1.75 h.

Values taken from ChEMBL document CHEMBL3992522, “Antileishmanial Activity of Pyrazolopyridine Derivatives and Their Potential as an Adjunct Therapy with Miltefosine” (J Med Chem, 2017).
